Results: ChEMBL document CHEMBL3286129, “Optimization of peptidomimetic boronates bearing a P3 bicyclic scaffold as proteasome inhibitors” (Eur J Med Chem, 2014)

Columns and labels:
[1] = Cytotoxicity against human leukemia cells assessed as cell growth at 10 uM relative to control; format: functional; conditions: read-out: Activity
How it was run: (§1)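 Single-concentration screen against a panel of human cancer cell lines. Each value is the mean percent growth across the cell lines of that tumour subpanel.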

SK-MEL-5 = assay: Growth inhibition of human SK-MEL-5 cells; format: functional
COLO 205 = assay: Growth inhibition of human COLO205 cells; format: functional
[2] = Cytotoxicity against human prostate cancer cells assessed as cell growth at 10 uM relative to control; format: functional; conditions: Cancer cell lines, read-out: Activity; how it was run: as §1
SNB-19 = assay: Growth inhibition of human SNB19 cells; format: functional
RPMI-8226 = assay: Growth inhibition of human RPMI8226 cells; format: functional
SN12C = assay: Growth inhibition of human SN12C cells; format: functional
[3] = Growth inhibition of human LOXIMVI cells; format: functional; conditions: LOX IMVI
[4] = Growth inhibition of human HOP92 cells; format: functional
[5] = Growth inhibition of human UO31 cells; format: functional; conditions: UO-31
SK-MEL-2 = assay: Growth inhibition of human SK-MEL-2 cells; format: functional
CAKI-1 = assay: Growth inhibition of human CAKI-1 cells; format: functional
HT-29 = assay: Growth inhibition of human HT-29 cells; format: functional
T47D = assay: Growth inhibition of human T47D cells; format: functional
[6] = Growth inhibition of human MOLT4 cells; format: functional
A549 = assay: Growth inhibition of human A549/ATCC cells; format: functional
ACHN = assay: Growth inhibition of human ACHN cells; format: functional
NCI-H23 = assay: Growth inhibition of human NCI-H23 cells; format: functional
[7] = Growth inhibition of human SF295 cells; format: functional; conditions: SF-295
[8] = Growth inhibition of human OVCAR8 cells; format: functional
Malme-3M = assay: Growth inhibition of human MALME-3M cells; format: functional
[9] = Growth inhibition of human OVCAR4 cells; format: functional
[10] = Growth inhibition of human SF539 cells; format: functional
[11] = Cytotoxicity against human renal cancer cells assessed as cell growth at 10 uM relative to control; format: functional; conditions: Cancer cell lines, read-out: Activity; how it was run: as §1
SK-OV-3 = assay: Growth inhibition of human SKOV3 cells; format: functional
SNB-75 = assay: Growth inhibition of human SNB75 cells; format: functional
[12] = Growth inhibition of human OVCAR5 cells; format: functional; conditions: OVCAR-5
SF-268 = assay: Growth inhibition of human SF268 cells; format: functional
HL-60(TB) = assay: Growth inhibition of human HL-60(TB) cells; format: functional
MDA-MB-468 = assay: Growth inhibition of human MDA-MB-468 cells; format: functional
U-251 = assay: Growth inhibition of human U251 cells; format: functional
SK-MEL-28 = assay: Growth inhibition of human SK-MEL-28 cells; format: functional
[13] = target: T1, Proteasome Macropain subunit MB1 (Homo sapiens, UniProt P28074); assay: Inhibition of chymotrypsin-like activity of 20S proteasome in human erythrocytes using Suc-Leu-Leu-Val-Tyr-AMC as substrate by fluorescence assay; conditions: read-out: Ki
T1 sequence (P28074 whole entry): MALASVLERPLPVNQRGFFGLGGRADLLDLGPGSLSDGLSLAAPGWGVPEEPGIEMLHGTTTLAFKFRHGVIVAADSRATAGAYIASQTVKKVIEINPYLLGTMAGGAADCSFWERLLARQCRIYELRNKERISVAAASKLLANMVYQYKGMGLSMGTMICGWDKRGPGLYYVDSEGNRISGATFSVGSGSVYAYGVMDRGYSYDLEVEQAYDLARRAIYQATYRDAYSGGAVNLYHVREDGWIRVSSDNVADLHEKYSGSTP

NCI-H522 = assay: Growth inhibition of human NCI-H522 cells; format: functional
KM12 = assay: Growth inhibition of human KM12 cells; format: functional
MDA-MB-435 = assay: Growth inhibition of human MDA-MB-435 cells; format: functional
A498 = assay: Growth inhibition of human A498 cells; format: functional
CCRF-CEM = assay: Growth inhibition of human CCRF-CEM cells; format: functional
[14] = Cytotoxicity against human breast cancer cells assessed as cell growth at 10 uM relative to control; format: functional; conditions: Cancer cell lines, read-out: Activity; how it was run: as §1
MCF7 = assay: Growth inhibition of human MCF7 cells; format: functional
[15] = read-out: LC50 (the source's name)

Molecule `CC(C)C[C@H](NC(=O)CCn1ccc2ccccc2c1=O)B(O)O` has a growth at 10 µM [1] of 21.1%, a GI50 (SK-MEL-5) of 4.3 µM and an LC50 (concentration killing 50% of cells) (SK-MEL-5) of 83.7 µM. The TGI (SK-MEL-5) was 19 µM, the GI50 (COLO 205) was 5.06 µM and the TGI (COLO 205) was > 100 µM. For the same molecule, the CC50 (COLO 205; [15]) was > 100 µM, the growth at 10 µM [2] was 57.8% and the GI50 (SNB-19) was 8.02 µM. For the same molecule, the TGI (SNB-19) was > 100 µM, the CC50 (SNB-19; [15]) was > 100 µM and the GI50 (RPMI-8226) was 1.06 µM. For the same molecule, the TGI (RPMI-8226) was 7.07 µM, the CC50 (RPMI-8226; [15]) was > 100 µM and the GI50 (SN12C) was 11.2 µM. For the same molecule, the TGI (SN12C) was 55.4 µM, the CC50 (SN12C; [15]) was > 100 µM and the GI50 [3] was 2.11 µM. The TGI [3] was 6.78 µM, the CC50 [3, 15] was > 100 µM and the GI50 ([4]; HOP-92) was 10.9 µM. For the same molecule, the TGI ([4]; HOP-92) was 67.1 µM, the CC50 ([4]; HOP-92, read-out: LC50 (the source's name)) was > 100 µM and the GI50 [5] was 3.92 µM. For the same molecule, the LC50 [5] was > 100 µM, the TGI [5] was 35.3 µM and the GI50 (SK-MEL-2) was 3.58 µM. The LC50 (SK-MEL-2) was > 100 µM, the TGI (SK-MEL-2) was 32.5 µM and the GI50 (CAKI-1) was 2.93 µM. The TGI (CAKI-1) was 27 µM, the CC50 (CAKI-1; [15]) was > 100 µM and the GI50 (HT-29) was 3.68 µM. For the same molecule, the LC50 (HT-29) was > 100 µM, the TGI (HT-29) was 48.7 µM and the GI50 (T47D) was 3.71 µM. For the same molecule, the TGI (T47D) was 29.3 µM, the CC50 (T47D; [15]) was > 100 µM and the GI50 ([6]; MOLT-4) was 1.28 µM. The TGI ([6]; MOLT-4) was 5.94 µM, the CC50 ([6]; MOLT-4, read-out: LC50 (the source's name)) was > 100 µM and the GI50 (A549) was 8.41 µM. The TGI (A549) was > 100 µM, the CC50 (A549; [15]) was > 100 µM and the GI50 (ACHN) was 1.75 µM. For the same molecule, the TGI (ACHN) was > 100 µM, the CC50 (ACHN; [15]) was > 100 µM and the GI50 (NCI-H23) was 25.4 µM. For the same molecule, the TGI (NCI-H23) was > 100 µM, the CC50 (NCI-H23; [15]) was > 100 µM and the GI50 [7] was 3.78 µM. The LC50 [7] was 83.3 µM, the TGI [7] was 19.6 µM and the GI50 ([8]; OVCAR-8) was 15.3 µM. For the same molecule, the TGI ([8]; OVCAR-8) was > 100 µM, the CC50 ([8]; OVCAR-8, read-out: LC50 (the source's name)) was > 100 µM and the GI50 (Malme-3M) was 2.58 µM. For the same molecule, the TGI (Malme-3M) was 9.89 µM, the CC50 (Malme-3M; [15]) was > 100 µM and the GI50 ([9]; OVCAR-4) was 17 µM. For the same molecule, the TGI ([9]; OVCAR-4) was > 100 µM, the CC50 ([9]; OVCAR-4, read-out: LC50 (the source's name)) was > 100 µM and the GI50 ([10]; SF-539) was 1.61 µM. For the same molecule, the TGI ([10]; SF-539) was 5.62 µM, the CC50 ([10]; SF-539, read-out: LC50 (the source's name)) was > 100 µM and the growth at 10 µM [11] was 32.3%. For the same molecule, the GI50 (SK-OV-3) was 4.72 µM, the LC50 (SK-OV-3) was > 100 µM and the TGI (SK-OV-3) was 81.3 µM. The GI50 (SNB-75) was 2.94 µM, the LC50 (SNB-75) was 93.4 µM and the TGI (SNB-75) was 15.9 µM. The GI50 [12] was 18.8 µM, the LC50 [12] was > 100 µM and the TGI [12] was > 100 µM. For the same molecule, the GI50 (SF-268) was 5.69 µM, the LC50 (SF-268) was > 100 µM and the TGI (SF-268) was 30.4 µM. For the same molecule, the GI50 (HL-60(TB)) was 2.69 µM, the TGI (HL-60(TB)) was 49.5 µM and the CC50 (HL-60(TB); [15]) was > 100 µM. The GI50 (MDA-MB-468) was 1.38 µM, the TGI (MDA-MB-468) was 7.08 µM and the CC50 (MDA-MB-468; [15]) was > 100 µM. The GI50 (U-251) was 4.23 µM, the TGI (U-251) was > 100 µM and the CC50 (U-251; [15]) was > 100 µM. For the same molecule, the GI50 (SK-MEL-28) was 3.27 µM, the TGI (SK-MEL-28) was > 100 µM and the CC50 (SK-MEL-28; [15]) was > 100 µM. For the same molecule, the Ki [13] was 0.051 µM, the GI50 (NCI-H522) was 2.61 µM and the LC50 (NCI-H522) was > 100 µM. For the same molecule, the TGI (NCI-H522) was 8.09 µM, the GI50 (KM12) was 7.51 µM and the LC50 (KM12) was > 100 µM. It also gave a TGI (KM12) of 29.8 µM, a GI50 (MDA-MB-435) of 1.27 µM and a TGI (MDA-MB-435) of 2.81 µM. For the same molecule, the CC50 (MDA-MB-435; [15]) was 6.24 µM, the GI50 (A498) was 1.22 µM and the LC50 (A498) was > 100 µM. For the same molecule, the TGI (A498) was 4.79 µM, the GI50 (CCRF-CEM) was 2.02 µM and the TGI (CCRF-CEM) was 25.4 µM. The CC50 (CCRF-CEM; [15]) was > 100 µM, the growth at 10 µM [14] was 38.1% and the GI50 (MCF7) was 4.35 µM. The TGI (MCF7) was > 100 µM and the CC50 (MCF7; [15]) was > 100 µM.
